Laboratory results: the RNAGym collection of RNA variant scans (doi:10.1126/science.aae0568)
This sample holds only a part of the variants without activity.

B1: tRNA (parent)
chain: GUUCCGUUGGCGUAAUGGUAACGCGUCUCCCUCCUAAGGAGAAGACUGCGGGUUCGAGUCCCGUACGGAACG

Variants of: B1
Test: yeast fitness relative to wild type (ratio to wild type); higher = fitter; tRNA-Arg(CCU), competitive growth, 37 C, YPD
Summary of the method: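 Gene amplicons from the start population and from each of six end populations were read by 100-nucleotide paired-end sequencing. Those end populations came from pooled Saccharomyces cerevisiae strains carrying tRNA-Arg(CCU) gene variants at the native locus, competed in YPD at 37°C for 24 hours. Fitness relative to wild type was worked out from changes in genotype frequencies. Genotypes needed ≥ 100 starting reads, and estimates < 0.5 were set to 0.5.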

Row | Variant | yeast fitness
1 | GUUCCGUUGCCGUAACGGUAAAGCGUCUCCCUACUAAGGAGAAGACUGCGGGUUCGAGUCCCGUACGGAACG | ≤ 0.5
2 | GUUCCGUUGGCGUAAUGGUAACGCGUCUCCCUCCUAAGGUGAAAACUGCGGGUUCGAGUCCCGUUCGGAACG | 0.51
3 | GUUCCGUUGGCGUAAUGGUACCGCGUCUCCCUCCUAAGGAGAAGACUGCGGGUUCGUGUCCCGUAUGGAACG | ≤ 0.5
4 | GUUCUGUUGGCGUAACGGUAACGCGUCUCCCUCCUAAGGGGAGGACUGCGGGUUCGAGUCCCCUACGGGACG | ≤ 0.5
5 | GUUCCGUUGGCGUAAUGGUAACGCGUCUCCCCCCUAAGGAGAAGACUACGGGGUCGAGUCCCGUACGGAACG | ≤ 0.5
6 | GUUCCGUUGGCGUAAUGGUAACGCGUCUCCCCCCUAAGGAGAAGACUGCGGGUUCGAGUCGCGUACGGCACG | ≤ 0.5
7 | GUUCCGUUGGCGUAAUGGUAACGCGUCUCCCUCCUAAGGAGAAGACUGCCGGUUCGAGUCCCGUACGGCACG | 0.67
8 | GUUCCGUUGGCGUAAUGGUAACGCGUCUCCCUCCUAAGGAGAAGUCUGCGGGUUAGAGUCCCGUACGGAACG | 0.566
9 | GUUCUGUUGGCGUAAUGGUAACGCGUCUCCCUCCUAAGGGGAAGACUGCGGGUUCAAGUCCCGUACGGCACG | 0.575
10 | GUUCCGUUGGCGUAAUGGUAACGCGUCUCCCUCGUAAGGAGAUGACUCCGGGUUCGAGUCCCGUACGGAACG | ≤ 0.5
11 | GUUCCGUUGGAGUAAUGGUAACGCGUCUCCGUCCUAAGGAGUAGACUGCGGGUUCGAGUCCUGAACGGAACG | ≤ 0.5
12 | GUUCCGUUGGCGUAAUGGUAACGCGUCUCCCUCCUAUGGAGAAGACUGAGGGUUCGAGUCCCGUUCGGAACG | ≤ 0.5
13 | GUUCCGUUGGCGUAAUGGUAACGGGUCUCCCUCCUAAGGAGAGGACAGCGGGAUCGAGUCCCGUACGGAACG | ≤ 0.5
14 | GUUCCGUUGGCGUAAUGGUAACGCGUCUCCCUCCUAAGGAAAAGACUGCGGGUUAGAGUCCCGUACGGAACG | 0.661
15 | GUUCAGUUGGCGUAAUGGUAACGCGUCUGCCUCCUAAGGAGAGGACUGCGGGUUCGAGUCCCGUACGGAACG | ≤ 0.5
16 | GUUGCGUUGGCGUAAUGGUGACGCGUCUCCCUCCUAAGGAGAAGACUGCGCGUUCGAGUCCCGUACGGAACG | 0.66
17 | GUUCUGUUGGCGUAAUGGUAACGCGUCACCCUCCUAAGGAGAAGACUGCGGGUUCGAGUCCCGUUCGGAACG | 0.553
18 | GUUCCGUUCGCGUAAUGGUAACGCGUCUCCCUCCUAAGGAGAAGACUGCCGGGUCGAGUCCCGUACCGAACG | 0.68
19 | GUUCCGUUGGCGUAAUGGUAACGCGUCUCCCUCCUAAGGAAAAGACUGCGGGUUCGAGUCCCGUAAGGAACG | 0.687

Row | Variant | yeast fitness
20 | GUUCUGUUGGCGUAAUGGUAAUGCGUUUCCCUCCUAAGGAGGAGACUGCGGGUUAGAGUACCGUACGGAUCG | 0.57
21 | GUUCCGUUGGCGUAAUGGUAACGCGUCUCACUCCUAAGGAGCAGACUGCGGGUUCGAGUCCCGUACGGGACG | ≤ 0.5
22 | GUUCCGUCGGCGUAAUGGUAUCGCGUCUCGCUCCUAAGGAGAAGACUGCGGGUUCGACUCCCGUACGGAACG | ≤ 0.5
23 | GGUCCGUUGGCGUAAUGGUAACGCGUUUCCCUCCUAAGGAGAAGAUUGCGGGUUCGAGUCCCGUACGGAACG | 0.999
24 | GUUCCGUGGGCGAAAUGGUAACGCGUCUCUCUCCUAAGCAGAAGACUGCGGGUUCGAGUCCCGUACGGAACG | ≤ 0.5
25 | GUUCCGUUGGCGUAAUGGUAACGCGUCUCCCUCCUAAGGAGAAGACAGGGGGUUCGAGUCCCGUACGGAACG | 0.767
26 | GUUCCGUUGGCGGAAUGGUAAUGCAUCUCCCUCCUAAGGAGAAGACUGCGGGUUCGAGUCCCGUACGGAACG | 1.01
27 | GUUCCGUUGGCGUAAUGGUAACGCGUCUCCCUCCCAAGGAGAAGACUGCGGGUUCGAGUCGCGUACGGGACG | ≤ 0.5
28 | GUUCCGUUGGCGUAAUGGUAACGCGUCUCCCUCCUAAGGAGAACACUACGGGUUCGAAUCCCGUACGGAACG | 0.881
29 | GUUCCGUUGGCGUAAUGGUAACGCGUCUCCCUCCUAAGGAGACGACUGGGGGUUCGGGUCCCGUACGGAACG | 0.591
30 | GUUCCGUUGGCGUCAUGGUAAUGCGUCUCCCUCCUAAGGAGAAGACUGCGGGUUCGAGUCCCGUACGGAGCG | ≤ 0.5
31 | GUUCCGUUGGCGUAAUGGUAAUGCGUCUCCCUCCUAAGGAGAAGUCUGCGGGUUCGAGUCCUGUACGGAACG | 0.671
32 | GUUCCGAUGGCGUAAUGGUAACGCGUCUCCCUCCUGAGGAGAAGACUGCGGGUUCGAGUACCGUACGGAACG | 0.533
33 | GUUCCGUUGGCGUCAUGGCAACGCGUCUCCCUGCUAAGGAGAAGACUGCGGGUUCGAGUCCCGUACGGAACG | 0.641
34 | GUUCCGUUGGGGUAAUGGUAACGCGUCUACCUCCUAAGGUGAAGACUGCGGAUUCGAGUCCCGUACGGAACG | ≤ 0.5
35 | GUUCCGUUGGCGUAAUGGUAACGCGUCUCCCUCCUAAGGAGAAGACUGCGGGUUCGAGUCCCGUACCGAACG | 0.986
36 | GUGCCGUUGGCGUAAUGGUAACGCGUCUCGCUCCUAAGGAGAAGACUGCGGGUUCGAGUCCCGUACGGACCG | 0.628
37 | GUUCCGACGGCGUAAUGGUAACGCGUCUUCCUCCUAAGGAGAAGACUGCGGGUUCGAGUCCCGUACGGAACG | ≤ 0.5
